Assays:
[1] = tested on: HeLa; test: Antiproliferation activity against human HeLa cells assessed as reduction in cell viability incubated for 72 hrs by MTT assay; assay type: functional, cell-based
Procedure, shortened: (§1)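 MTT assay. Cells were plated overnight and exposed to a range of concentrations for 72 h. MTT was then added for 4 h and absorbance read at 570 nm. Inhibition% = [(control − compound)/(control − blank)] × 100. IC50 was fitted from the curves. Mean ± S.D. of 3–5 separate experiments. RPMI 1640 + 10% FBS; MCF10A in DMEM/F12 with 5% horse serum, EGF, hydrocortisone, insulin and cholera toxin.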

[2] = tested on: MDA-MB-231; test: Antiproliferation activity against human MDA-MB-231 cells assessed as reduction in cell viability incubated for 72 hrs measured after 4 hrs by MTT assay; assay type: functional, cell-based; procedure, shortened: as §1
[3] = tested on: T47D; test: Antiproliferation activity against human T47D cells assessed as reduction in cell viability incubated for 72 hr by MTT assay; assay type: functional, cell-based; procedure, shortened: as §1
[4] = Inhibition of hedgehog pathway in mouse NIH/3T3 cells harboring GRE-Luc assessed as inhibition of SAG-induced Hh signaling pathway by dual luciferase reporter gene assay; assay type: cell-based; conditions: NIH3T3
Procedure, shortened: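 NIH3T3 cells co-transfected with 8×3' Gli-BS-delta51-Luc II firefly reporter and pRL-TK Renilla plasmid; after 24 h treated with compounds plus SAG (pathway activator). Gli luciferase normalized to Renilla (dual-luciferase read-out); IC50 = concentration halving normalized signal; mean ± S.D. of 3–5 separate experiments.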

[5] = tested on: A549; test: Antiproliferation activity against human A549 cells assessed as reduction in cell viability incubated for 72 hrs by MTT assay; assay type: functional, cell-based; conditions: A549, 72 h; procedure, shortened: as §1
[6] = tested on: MDA-MB-468; test: Antiproliferation activity against human MDA-MB-468 cells assessed as reduction in cell viability incubated for 72 hr by MTT assay; assay type: functional, cell-based; conditions: MDA-MB-468, 72 h; procedure, shortened: as §1
[7] = tested on: AN3-CA; test: Antiproliferation activity against human AN3CA cells assessed as reduction in cell viability incubated for 72 hr by MTT assay; assay type: functional, cell-based; procedure, shortened: as §1
[8] = tested on: U-251; test: Antiproliferation activity against human U251 cells assessed as reduction in cell viability incubated for 72 hrs by MTT assay; assay type: functional, cell-based; conditions: U-251, 72 h; procedure, shortened: as §1
[9] = tested on: MCF7; test: Antiproliferation activity against human MCF7 cells assessed as reduction in cell viability incubated for 72 hrs by MTT assay; assay type: functional, cell-based; conditions: MCF7, 72 h; procedure, shortened: as §1

Row | Structure (SMILES) | IC50 [1] [µM] | IC50 [2] [µM] | IC50 [3] [µM] | IC50 [4] [µM] | IC50 [5] [µM] | IC50 [6] [µM] | IC50 [7] [µM] | IC50 [8] [µM] | IC50 [9] [µM]
1 | CS(=O)(=O)c1ccc(C(=O)Nc2ccc(Cl)c(-c3nnc4c(Cl)cccn34)c2)cc1 | > 100 | > 100 | > 100 | 1.77 | > 100 | > 100 | > 100 | > 100 | 94.2
2 | O=C(Nc1ccc(Cl)c(-c2nnc3c(Cl)cccn23)c1)c1c(F)cccc1Cl | > 100 | > 100 | > 100 | > 10 | 72.3 | 57.6 | > 100 | > 100 | > 100
3 | Cc1nc(C(=O)Nc2ccc(Cl)c(-c3nnc4c(Cl)cccn34)c2)cs1 | 79.8 | > 100 | > 100 | > 10 | > 100 | > 100 | > 100 | 74.3 | > 100
4 | O=C(Nc1ccc(Cl)c(-c2nnc3c(Cl)cccn23)c1)c1ccon1 | > 100 | > 100 | > 100 | > 10 | 42.7 | > 100 | > 100 | > 100 | > 100
5 | O=C(Nc1ccc(Cl)c(-c2nnc3c(Cl)cccn23)c1)c1cccnc1Cl | 87.5 | 89.7 | > 100 | > 10 | 35.8 | > 100 | > 100 | > 100 | > 100
6 | CS(=O)(=O)c1cccc(C(=O)Nc2ccc(Cl)c(-c3nnc4c(Cl)cccn34)c2)c1 | 86.4 | > 100 | > 100 | 2.98 | > 100 | > 100 | > 100 | > 100 | 88.9
7 | O=C(Nc1ccc(Cl)c(-c2nnc3c(Cl)cccn23)c1)c1ccc(Cl)cc1 | > 100 | > 100 | > 100 | 2.73 | 73.6 | > 100 | > 100 | > 100 | 58.4
8 | O=C(Nc1ccc(Cl)c(-c2nnc3c(Cl)cccn23)c1)c1ccc(C(F)(F)F)cc1Cl | > 100 | > 100 | > 100 | 5.2 | > 100 | > 100 | > 100 | > 100 | 81.6
9 | CS(=O)(=O)c1ccc(C(=O)Nc2ccc(Cl)c(-c3nnc4c(Cl)cccn34)c2)c(Cl)c1 | > 100 | 37.2 | > 100 | 4.27 | > 100 | > 100 | > 100 | 44.6 | > 100
10 | Cc1cc(Cl)ccc1C(=O)Nc1ccc(Cl)c(-c2nnc3c(Cl)cccn23)c1 | > 100 | > 100 | > 100 | > 10 | > 100 | 34.3 | > 100 | > 100 | > 100
